Measurements: ChEMBL document CHEMBL3272052, “Imidazo[1,2-a]-s-triazine nucleosides. Synthesis and antiviral activity of the N-bridgehead guanine, guanosine, and guanosine monophosphate analogues of imidazo[1,2-a]-s-triazine” (J Med Chem, 1978)
Activity calls are given as the source filed them. The calls are words filed in the database; no cut-off is given here.

Legend:
Assay type in all cases: functional, organism-based
Enterovirus [1] = assay: Antiviral activity against Rhinovirus 1A infected in human KB cells assessed as inhibition of virus-induced cytopathic effect after 72 hrs by microscopic analysis relative to control
Enterovirus [2] = assay: Antiviral activity against Rhinovirus 2 infected in human KB cells assessed as inhibition of virus-induced cytopathic effect after 72 hrs by microscopic analysis relative to control
Enterovirus [3] = assay: Antiviral activity against Rhinovirus 8 infected in human KB cells assessed as inhibition of virus-induced cytopathic effect after 72 hrs by microscopic analysis relative to control
Enterovirus [4] = assay: Antiviral activity against Rhinovirus 13 infected in human KB cells assessed as inhibition of virus-induced cytopathic effect after 72 hrs by microscopic analysis relative to control
Method in brief: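 KB (human nasopharyngeal carcinoma) monolayers, 19-24 h old, were infected with 320 CCID50 of virus. Compound was added within 15 min at one-half-log dilutions from 1000 to 1 µg/mL. After 72 h at 37 °C, CPE and cytotoxicity were scored microscopically (0-4). The virus rating sums the control-minus-treated CPE scores over all levels, halving any level showing partial toxicity.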

Enterovirus [5] = assay: Antiviral activity against Rhinovirus 30 infected in human KB cells assessed as inhibition of virus-induced cytopathic effect after 72 hrs by microscopic analysis relative to control

With `NC(=O)c1ncn([C@@H]2O[C@H](CO)[C@@H](O)[C@H]2O)n1` the inhibition (Enterovirus [1]) was “Active”, the inhibition (Enterovirus [2]) was “Active” and the inhibition (Enterovirus [3]) was “Active”. The inhibition (Enterovirus [4]) was “Active” and the inhibition (Enterovirus [5]) was “Active”.
In the case of `Nc1nc(=O)n2ccn([C@@H]3O[C@H](COP(=O)(O)O)[C@@H](O)[C@H]3O)c2n1`, the inhibition (Enterovirus [1]) was “inactive”, the inhibition (Enterovirus [2]) was “Active” and the inhibition (Enterovirus [3]) was “inactive”. The inhibition (Enterovirus [4]) was “inactive” and the inhibition (Enterovirus [5]) was “inactive”.
In the case of `Nc1nc(=O)n2ccn([C@@H]3O[C@H](COC(=O)c4ccccc4)[C@@H](OC(=O)c4ccccc4)[C@H]3OC(=O)c3ccccc3)c2n1`, the inhibition (Enterovirus [4]) was “inactive”.
`O=c1nc2n([C@@H]3O[C@H](CO)[C@@H](O)[C@H]3O)ccn2c(=O)[nH]1` was tested, and the inhibition (Enterovirus [4]) was “inactive”.
For `Nc1nc(=O)n2cc[nH]c2n1`, the inhibition (Enterovirus [1]) was “Active”, the inhibition (Enterovirus [2]) was “Active” and the inhibition (Enterovirus [3]) was “Active”. The inhibition (Enterovirus [4]) was “Active” and the inhibition (Enterovirus [5]) was “Active”.
With `O=c1[nH]c(=O)n2ccnc2[nH]1` the inhibition (Enterovirus [4]) was “inactive”.
In the case of `Nc1nc(=O)n2ccn([C@@H]3O[C@H](CO)[C@@H](O)[C@H]3O)c2n1`, the inhibition (Enterovirus [1]) was “Active”, the inhibition (Enterovirus [2]) was “Active” and the inhibition (Enterovirus [3]) was “inactive”. The inhibition (Enterovirus [4]) was “inactive” and the inhibition (Enterovirus [5]) was “inactive”.
